High-throughput results as filed in PubChem BioAssay.
Compounds with a hit are over-represented: about 4.7% of the library has one in this group of screens.
MPTP block = blocks calcium-induced mitochondrial swelling. inhibition, % at 10 µM. 360,000 compounds, 1.4% hits. isolated mouse mitochondria, Ca2+ swelling absorbance, 30 min. AID 602449;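 active means inhibition of 50% or more, scaled per plate between neutral and stimulator controls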;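 further: 0% = DMSO wells given calcium and 100% = 1 mM EGTA wells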
MT1-MMP act inh = blocks activation of human MT1-MMP. P50281. HT1080 RFP-PRO-GFP cells, GFP/RFP ratio fluorescence, overnight; percent of plate control window, DMSO zero. GFP/RFP ratio change, % at 20 µM. 360,000 compounds, 0.061% hits. AID 651647;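 active means GFP/RFP ratio change of at least 30% with cell ATP level not reduced by more than half and red fluorescence within 50% of control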
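system = RFP-PRO-GFP reporter HT1080 cells | dosing = 20 µM single dose, 1% DMSO | timing = overnight cell settling, then overnight compound exposure, 37 °C, 5% CO2 | read-out basis = GFP/RFP fluorescence ratio | controls = DMSO and RFP-L50D-GFP cell wells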
SKN-1 block = C. elegans SKN-1 inhibition; C. elegans VP596 Pgst-4::GFP/RFP ratio, acrylamide-induced, 24 h; inhibition, % at 21.8 µM; 360,000 compounds, 0.49% hits;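 active means interference check ratio from 0.5 to 1.5 plus GFP to RFP signal ratio inhibition reaching or exceeding a fixed threshold, cut at about 30% in these data, passing the limit was not always enough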
GRIN3A LBD mod = modulates the human NR3A ligand-binding domain; NR3A LBD differential scanning fluorimetry, Tm shift; 0% = protein alone, 100% = glycine-bound protein; Tm shift relative to glycine control, % at 25 µM; 340,000 compounds, 2.5% hits; AID 1259313;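 active means melting temperature shift of at least 10% of the positive control shift, at one fixed dose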
ADAM17 inh = ADAM17 inhibition, QFRET primary screen. P78536. recombinant ADAM17, EDANS/DABCYL FRET peptide cleavage. inhibition, % at 6.95 µM. 370,000 compounds, 0.83% hits. AID 720648;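 active means inhibition above the mean of compounds lying between control limits plus 3 SD, set per campaign, cut at about 8.5% in these data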;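 further: 0% = DMSO-only wells as the low control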
ADAM10 inh = inhibits human ADAM10. 370,000 compounds, 0.62% hits. O14672. inhibition, % at 7 µM. AID 720582. recombinant ADAM10, EDANS/DABCYL FRET peptide cleavage, 3 h;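 active means inhibition above a per-campaign cutoff equal to the mean of compounds falling between control-based bounds plus 3 SD, cut at about 20% in these data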;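 further: 0% = DMSO wells while the 100% control is not disclosed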
Target sequence (O14672 214-748 limits assumed): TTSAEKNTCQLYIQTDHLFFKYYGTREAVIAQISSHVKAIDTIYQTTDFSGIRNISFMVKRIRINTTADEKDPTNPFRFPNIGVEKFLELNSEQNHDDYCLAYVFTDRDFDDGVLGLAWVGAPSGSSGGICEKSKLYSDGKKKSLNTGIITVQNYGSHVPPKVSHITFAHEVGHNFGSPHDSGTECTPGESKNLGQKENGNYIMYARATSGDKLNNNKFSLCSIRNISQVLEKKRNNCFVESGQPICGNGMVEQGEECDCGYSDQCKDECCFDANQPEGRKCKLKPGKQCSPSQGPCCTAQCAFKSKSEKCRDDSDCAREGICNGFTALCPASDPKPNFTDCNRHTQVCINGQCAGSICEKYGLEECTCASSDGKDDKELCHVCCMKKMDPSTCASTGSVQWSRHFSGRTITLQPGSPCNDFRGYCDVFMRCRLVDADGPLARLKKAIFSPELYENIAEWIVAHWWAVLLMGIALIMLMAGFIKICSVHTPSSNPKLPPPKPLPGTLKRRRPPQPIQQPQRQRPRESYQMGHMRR
MPTP counter = Rhodamine 123 counter-screen of mitochondrial pore hits; 5,000 compounds, 78% hits; inhibition, % at 10 µM; shares compounds with MPTP block; isolated mitochondria, membrane potential, Rhodamine 123 fluorescence; in the data active means inhibition above about 22%;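 further: 0% = DMSO vehicle and 100% = positive control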
MT1-MMP act val = validation of inhibitors of human MT1-MMP activation | inhibition, % at 20 µM | 200 compounds, 10% hits | AID 652235 | HT1080 RFP-PRO-GFP cells, GFP and RFP fluorescence ratio, overnight | shares compounds with MT1-MMP act inh;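 active means inhibition of at least 50% in the primary cell screen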
ADAM10 confirm = human ADAM10 inhibition, confirmation; shares compounds with ADAM10 inh; ADAM10 QFRET peptide cleavage, EDANS fluorescence; inhibition, % at 6.95 µM; 2,100 compounds, 1% hits; AID 743208;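 active means inhibition above about 20% chosen separately for each screening run, limit read from the data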;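 further: 0% = DMSO wells and 100% = marimastat wells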
ADAM17 counter = ADAM17 inhibition, counter-screen for ADAM10 exosite hits; shares compounds with ADAM10 inh; ADAM17 QFRET peptide cleavage, EDANS fluorescence; inhibition, % at 6.95 µM; 2,100 compounds, 0.5% hits; AID 743214;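 active means mean triplicate inhibition above the solvent-only control wells' mean plus 3 SD, cut at about 12% in these data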;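 further: 0% = DMSO wells and 100% = marimastat wells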
ADAM10 counter = counter-screen for ADAM17 exosite inhibitors: inhibitors of human ADAM10 | 2,900 compounds, 47% hits | inhibition, % at 6.95 µM | recombinant ADAM10, EDANS/DABCYL FRET peptide cleavage, 3 h | shares compounds with ADAM17 inh;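 active means mean inhibition over the triplicate runs exceeds the activity threshold set in the earlier primary screen, cut at about 20% in these data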;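 further: 0% = DMSO wells and 100% = marimastat wells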
ADAM17 confirm = confirmation of inhibitors of human ADAM17. shares compounds with ADAM17 inh. 2,900 compounds, 65% hits. inhibition, % at 6.95 µM. recombinant ADAM17, EDANS/DABCYL QFRET peptide cleavage;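 active means mean inhibition across replicates above the hit cutoff set in the primary screen, cut at about 8.5% in these data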;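 further: 0% = DMSO wells and 100% = marimastat wells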
Active calls of the source: *; i = inactive; · = not tested or not shown.

SMILES	MPTP block	MT1-MMP act inh	SKN-1 block	GRIN3A LBD mod	ADAM17 inh	ADAM10 inh	MT1-MMP act val	others
CCN1CCN(Cc2cccnc2)CC1	-1	1	3	-2	4	17	·
CCC(=O)O[C@@H]1[C@@H](OC(C)=O)[C@@]2(O)C(C[C@H](O)C2(C)C)[C@](C)(O)[C@H]2CC[C@@H]3[C@@H](O)[C@]12C[C@@]3(C)O (some centres not stated)	-2	1	8	-2	0	2	·
CN1CCC(N(C)c2nc(-c3ccccc3)nc3ccccc23)CC1	0	·	-1	0	-2	-1	·
O=C(NN=Cc1ccc(N(CCCl)CCCl)cc1)c1cc(=O)[nH]c(=O)[nH]1	0	10	28	8	6	5	·
O=C(O)c1cccc2c1NC(C(=O)O)C1CC(Sc3ccccc3[N+](=O)[O-])C(Cl)C21 (configuration not stated)	2	38*	7	-15	-1	3	0
O=C(NC1CCCCC1)N1Cc2cc(N3CCOCC3)ccc2-n2nncc2C1	-1	·	5	·	-4	2	·
ClCCN(CCCl)c1ccc(C=NNc2ncccn2)cc1	1	5	12	-3	4	-5	·
CC(C)OC(=O)c1c(N)n(CC2CCCO2)c2nc3ccccc3nc12 (configuration not stated)	-3	37*	4	-2	i	i	2
O=C(CF)NC(Nc1cccc2cccnc12)C(Cl)(Cl)Cl (configuration not stated)	5	49*	7	2	-4	-1	4
CCOC(=O)C1C2c3ccccc3O[C@@]1(C)N=C1SCC(=O)N12 (some centres not stated)	0	3	-1	0	-2	4	·
CCOC(=O)[C@@H]1[C@H]2COc3ccc(Br)cc3[C@@H]2N2C(=O)N(c3cccc(C)c3)C(=O)[C@]12C	1	-1	5	-1	4	20*	·	ADAM10 confirm=4;ADAM17 counter=1
CC[n+]1c(/C=C/N(C)c2ccccc2)sc2ccc(Cl)cc21	7	52*	48	-3	1	-1	47
O=C1C=CC(=O)C2C1C1(Cl)C(Cl)=C(Cl)C2(Cl)C1(Cl)Cl (configuration not stated)	2	3	15	-7	9	27*	·	ADAM10 confirm=7;ADAM17 counter=3
O=C1NCN(c2ccccc2)C12CCN(C(CCc1ccccc1)c1nnnn1C1CCCCC1)CC2 (configuration not stated)	2	-3	-5	·	-2	-5	·
COC(=O)C1=C(c2ccc(OC(F)(F)F)cc2)C[C@@H]2CC[C@H]1N2C(=O)NCCc1ccccc1	0	31*	-5	-3	2	2	2
O=C(CNC(=O)OCc1ccccc1)Nc1ccc(Br)cc1C(=O)c1ccccc1	4	-5	15	-14	8	20*	·	ADAM10 confirm=6;ADAM17 counter=2
C=CCN1C(=O)/C(=C/c2cccs2)C(=O)NC1=S	38	35*	15	0	0	0	8
COc1cc2c(cc1OC)-c1c3c(cc4c1[C@@H](C2)N(C)CC4)OCO3	2	33*	1	-5	-9	-40	2
COc1ccc2c(c1O)[C@]13CCN(C)[C@H](C2)[C@@H]1CCC(=O)C3	1	-1	4	-1	-3	-1	·
Cc1c(C(=O)c2cccc3ccccc23)c2cccc3c2n1[C@H](CN1CCOCC1)CO3	-1	-11	2	-7	5	20*	·	ADAM10 confirm=6;ADAM17 counter=1
O=C(N/N=C/c1c(O)n(Cc2ccc(F)cc2)c(=O)[nH]c1=O)c1ccccc1O	0	-3	4	6	-14	-36	·
Cn1c(O)c(C=NCCN2CCNCC2)c(=O)[nH]c1=O	2	1	-15	-1	-6	5	·
CC(=O)N(C1=NCCCS1)c1ccc(Cl)cc1	-4	-2	9	-2	-4	1	·
Cc1cc(N=Nc2ccccc2C)ccc1N	4	-19	18	-9	6	23*	·	ADAM10 confirm=2;ADAM17 counter=0
O=C1C2C3CCC(O3)C2C(=O)N1c1cccc(F)c1 (configuration not stated)	-1	-1	-14	-1	1	-1	·
SMILES	MPTP block	MT1-MMP act inh	SKN-1 block	GRIN3A LBD mod	ADAM17 inh	ADAM10 inh	MT1-MMP act val	others
CCOc1ccc2nc(N=Nc3c(O)[nH]c(=S)[nH]c3=O)sc2c1	4	59*	21	-7	0	5	35
CCCn1c(C)c(C(=O)c2cccc3ccccc23)c2ccccc21	1	-2	-5	0	1	9	·
CC(=O)N1CCC2(CC1)CC(=O)c1cc(OCC(=O)N3CCN(C)CC3)ccc1O2	-1	1	-19	0	-475	i	·
O=C(NN=Cc1ccc(N(CCCl)CCCl)cc1Cl)c1cccnc1	-2	6	3	-4	-9	-18	·
CCOC(=O)c1c(C)n(Cc2ccccc2)c2ccc(OCC(O)Cn3nc(C)cc3C)cc12 (configuration not stated)	2	-4	-6	-1	12*	33*	·	ADAM10 confirm=9;ADAM17 counter=3
COC(=O)C(O)(c1ccc(NC(=S)NC(=O)c2ccc(Cl)cc2Cl)c(C)c1)C(F)(F)F (configuration not stated)	86*	-4	-1	-2	11*	23*	·	MPTP counter=86*;ADAM10 confirm=8;ADAM17 counter=2;ADAM10 counter=35*;ADAM17 confirm=18*
CCOC(=O)C(O)(c1ccc(NC(=S)NC(=O)c2ccc(Cl)cc2Cl)c(C)c1)C(F)(F)F (configuration not stated)	87*	-4	1	-8	15*	29*	·	MPTP counter=90*;ADAM10 counter=47*;ADAM17 confirm=23*
